Results taken from publication PMC11571001 (ACS Medicinal Chemistry Letters, 2024).
“Also recorded” adds a separate entry of the source.

What was measured:
HeLa cells = experiment: Cellular ADP-ribosylation in H2O2-stimulated HeLa cells; format: cell-based, human; conditions: H2O2 1 mM, inhibitor 100 μM, 20 minutes
Procedure, shortened: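 HeLa cells were stimulated with H2O2 and treated without or with test compound at 100 μM. Cellular ADP-ribosylation was imaged by confocal microscopy using an AF1521 macrodomain-based pan-ADPr binding reagent. Lysates were immunoblotted with the same pan-ADPr reagent, with anti-GAPDH as loading control. Densitometry was normalized to loading controls, and significance was reported as p < 0.05 and p < 0.01.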

full-length human PARP2 = full-length human PARP2 (Homo sapiens, UniProt Q9UGN5); experiment: PARP2 auto-poly-ADP-ribosylation, immunoblot with anti-PAR antibody; format: biochemical; conditions: compound 100 μM, 300 μM NAD+
full-length human PARP2, sequence (Q9UGN5 whole entry): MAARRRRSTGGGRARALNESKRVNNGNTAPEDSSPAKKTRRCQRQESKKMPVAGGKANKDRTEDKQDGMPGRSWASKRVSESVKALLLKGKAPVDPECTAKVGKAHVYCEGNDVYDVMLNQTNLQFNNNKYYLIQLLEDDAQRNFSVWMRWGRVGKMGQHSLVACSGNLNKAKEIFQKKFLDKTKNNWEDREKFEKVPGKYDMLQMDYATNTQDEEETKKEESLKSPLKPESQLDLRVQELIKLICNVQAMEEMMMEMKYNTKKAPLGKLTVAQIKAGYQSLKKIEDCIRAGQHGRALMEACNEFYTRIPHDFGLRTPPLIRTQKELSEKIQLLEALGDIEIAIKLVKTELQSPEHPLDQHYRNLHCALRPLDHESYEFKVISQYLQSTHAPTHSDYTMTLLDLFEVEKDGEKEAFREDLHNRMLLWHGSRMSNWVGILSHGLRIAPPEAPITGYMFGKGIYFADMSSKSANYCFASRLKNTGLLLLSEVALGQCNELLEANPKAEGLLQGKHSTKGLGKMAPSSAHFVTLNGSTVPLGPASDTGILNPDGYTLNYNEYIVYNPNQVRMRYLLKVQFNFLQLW
Procedure, shortened: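 Full-length human enzyme was recombinantly expressed in and purified from bacteria. Auto-PARylation was run in the absence and presence of test compound at 100 μM. Immunoblots were probed with anti-PAR antibody and band signal was quantified.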

[1] = target: catalytic domain of human PARP5a (Homo sapiens, UniProt O95271); experiment: PARP5a auto-ADP-ribosylation, immunoblot with pan-ADPr binding reagent; format: biochemical; conditions: compound 100 μM, 300 μM NAD+
catalytic domain of human PARP5a, sequence (O95271 1112-1317): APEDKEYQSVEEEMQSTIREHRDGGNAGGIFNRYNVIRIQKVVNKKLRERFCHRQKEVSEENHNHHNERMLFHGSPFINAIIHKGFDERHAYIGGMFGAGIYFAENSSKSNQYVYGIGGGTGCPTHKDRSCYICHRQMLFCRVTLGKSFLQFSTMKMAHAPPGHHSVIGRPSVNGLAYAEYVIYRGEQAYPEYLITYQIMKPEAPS

[2] = target: T1, catalytic domain of human PARP10 (Homo sapiens, UniProt Q53GL7); experiment: PARP10 auto-ADP-ribosylation; format: biochemical; conditions: compound 100 μM; 300 μM NAD+; pan-ADPr binding reagent immunoblot
T1 sequence (Q53GL7 806-1025 limits assumed): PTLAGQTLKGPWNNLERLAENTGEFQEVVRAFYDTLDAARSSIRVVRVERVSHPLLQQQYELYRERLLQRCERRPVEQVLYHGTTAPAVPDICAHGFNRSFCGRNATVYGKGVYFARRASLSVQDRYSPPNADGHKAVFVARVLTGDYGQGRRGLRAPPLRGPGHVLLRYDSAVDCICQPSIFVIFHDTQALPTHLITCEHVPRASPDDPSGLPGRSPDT

[3] = system: HAP1/PARP1-knockout cell lysates; experiment: Protein ADP-ribosylation in HAP1/PARP1-KO cell lysates, immunoblot; format: biochemical, human; conditions: compound 100 μM; 600 μM NAD+; olaparib 100 μM as control
[4] = system: HAP1 wild-type cell lysates; experiment: Protein ADP-ribosylation in HAP1 wild-type cell lysates, immunoblot; format: biochemical, human; conditions: compound 100 μM; 600 μM NAD+; olaparib 100 μM as control

inhibition of PARP2-catalyzed auto-modification (PARylation) (full-length human PARP2)	SMILES	effect on cellular ADP-ribosylation triggered by H2O2 (HeLa cells)	further results
–	CC(=O)c1cccc(CCOc2ccc(F)cc2C(N)=O)c1 [compound 8]	no significant impact	–
reduced inhibition activities	CC(=O)c1cccc([C@H](C)Oc2ccccc2C(N)=O)c1 [compound 5]	–	–
reduced inhibition activities	CC(=O)c1cccc([C@@H](C)Oc2ccccc2C(N)=O)c1 [compound 4]	–	–
–	O=C(c1cc(Cc2n[nH]c(=O)c3ccccc23)ccc1F)N1CCN(C(=O)C2CC2)CC1 [olaparib, reference compound]	largely suppressed	–
–	CC(=O)c1cccc(CCOc2ccccc2C(N)=O)c1 [compound 7]	no significant impact	–
reduced inhibition activities	CC(=O)c1cccc(CCCOc2ccccc2C(N)=O)c1 [compound 9]	–	–

SMILES	inhibition of PARP2-catalyzed auto-modification (PARylation) (full-length human PARP2)	effect on cellular ADP-ribosylation triggered by H2O2 (HeLa cells)	further results
CC(=O)c1cccc(COc2ccccc2C(N)=O)c1 [compound 3]	functions as an inhibitor for PARP2; also recorded: significantly inhibit	–	inhibition of PARP5a-catalyzed auto-ADP-ribosylation [1]: significantly decreased levels of ADP-ribosylation; inhibition of PARP10-catalyzed auto-ADP-ribosylation [2]: significantly decreased levels of ADP-ribosylation; inhibition of protein ADP-ribosylation in HAP1/PARP1-KO cell lysates [3]: no significant differences to those of olaparib-treated ones and non-modified controls; inhibition of protein ADP-ribosylation in HAP1-WT cell lysates [4]: significantly higher than those of olaparib-treated ones
